Values after ≈ are worked out from the molar mass of the structure shown. Active and inactive are the calls of the source. The calls are words filed in the database; no cut-off is given here. Square brackets hold non-standard residues; d marks the D form. Peptide text beside a SMILES is read from it. dPhe(4-Cl) = N[C@H](Cc1ccc(Cl)cc1)C(=O)O; d2Nal = N[C@H](Cc1ccc2ccccc2c1)C(=O)O; dCit = NC(=O)NCCC[C@@H](N)C(=O)O; d3Pal = N[C@H](Cc1cccnc1)C(=O)O
What was measured:
[1] = biological target: T1, Gonadotropin-releasing hormone receptor (Homo sapiens, UniProt P30968); experiment: Antagonist activity at human GnRH receptor expressed in CHO-K1 cells assessed as inhibition of LHRH-induced response preincubated for 20 mins followed by LHRH addition and measured after 60 mins by TR-FRET assay; assay type: cell-based
T1 sequence (P30968 whole entry): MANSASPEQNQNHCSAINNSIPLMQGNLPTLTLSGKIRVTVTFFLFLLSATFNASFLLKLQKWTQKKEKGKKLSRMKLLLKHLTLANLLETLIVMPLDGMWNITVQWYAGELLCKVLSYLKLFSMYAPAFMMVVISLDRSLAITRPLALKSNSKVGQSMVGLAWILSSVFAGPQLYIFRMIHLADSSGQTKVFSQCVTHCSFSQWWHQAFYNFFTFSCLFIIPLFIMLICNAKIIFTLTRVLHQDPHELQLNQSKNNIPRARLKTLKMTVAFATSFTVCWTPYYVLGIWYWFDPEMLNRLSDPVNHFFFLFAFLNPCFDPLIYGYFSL

[2] = Clearance in Wistar rat at 0.5 mg/kg, iv by LC-MS/MS analysis; assay type: ADME, organism-based; details: in vivo; for clearance: Wistar; for CL: 0.5 mg/kg
[3] = Intrinsic clearance in Han Wistar rat hepatocytes at 1 uM measured up to 90 mins by LC/MS/MS analysis; assay type: ADME, cell-based, Hepatocyte; details: for CLint scaled at 1 µM: Han Wistar, read-out: CLH (converted); for CLH: 1.5 h, 1 µM
[4] = biological target: T1, Gonadotropin-releasing hormone receptor; experiment: Antagonist activity at human GnRH receptor expressed in CHO-K1 cells assessed as inhibition of buserelin-induced response preincubated for 20 mins followed by buserelin addition and measured after 60 mins by TR-FRET assay; assay type: cell-based
[5] = Oral bioavailability in Wistar rat at 2 mg/kg by LC-MS/MS analysis; assay type: ADME, organism-based; details: in vivo
[6] = biological target: T2, Gonadotropin-releasing hormone receptor (Rattus norvegicus, UniProt P30969); experiment: Antagonist activity at rat GnRH receptor expressed in CHO-K1 cells assessed as inhibition of LHRH-induced response preincubated for 20 mins followed by LHRH addition and measured after 60 mins by TR-FRET assay; assay type: cell-based
T2 sequence (P30969 whole entry): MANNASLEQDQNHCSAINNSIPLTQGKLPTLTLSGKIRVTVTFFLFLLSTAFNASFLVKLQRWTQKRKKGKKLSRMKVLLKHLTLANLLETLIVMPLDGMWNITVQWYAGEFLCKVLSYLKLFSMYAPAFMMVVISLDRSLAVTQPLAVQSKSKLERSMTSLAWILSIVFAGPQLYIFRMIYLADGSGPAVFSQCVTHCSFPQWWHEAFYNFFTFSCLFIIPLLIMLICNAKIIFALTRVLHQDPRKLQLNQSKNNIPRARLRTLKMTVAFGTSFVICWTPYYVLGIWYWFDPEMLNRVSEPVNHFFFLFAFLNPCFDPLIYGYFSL
How it was run: (§1)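 Frozen rat-receptor cells: thawed, seeded overnight in serum-containing Ham's F12, Accutase-harvested, resuspended in serum-free medium with IP1-d2, 1 h at 37 °C. 1.0 × 10^4 cells/well, 20 min compound preincubation at rt, then 1× EC80 LHRH or buserelin in HEPES stimulation buffer pH 7.4 for 60 min at 37 °C. Tb-anti-IP1 lysis (1:38), HTRF read 60 min later.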

[7] = Half life in Wistar rat at 0.5 mg/kg, iv by LC-MS/MS analysis; assay type: ADME, organism-based; details: in vivo
[8] = biological target: T2, Gonadotropin-releasing hormone receptor; experiment: Antagonist activity at rat GnRH receptor expressed in CHO-K1 cells assessed as inhibition of buserelin-induced response preincubated for 20 mins followed by buserelin addition and measured after 60 mins by TR-FRET assay; assay type: cell-based; how it was run: as §1
[9] = Lipophilicity, log D of the compound in pH 7.5 MeCN/H2O solution by reversed-phase HPLC analysis; assay type: physicochemical
How it was run: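 Indirect reversed-phase HPLC at pH 7.5, calibrated with n-alkan-2-ones C3–C16. Compounds applied as 0.67 mM DMSO stocks in MeCN/H2O (1:1).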

[10] = biological target: T1, Gonadotropin-releasing hormone receptor; experiment: Inhibition of Tag-lite green-labeled agonist binding to terbium fluorophore-labeled human N-terminal SNAP-tag GnRh receptor expressed in HEK293 cells assessed as equilibrium dissociation constant by TR-FRET assay; assay type: cell-based
Rattus norvegicus [11] = experiment: Suppression of ovariectomized-induced increase in plasma luteinizing hormone level in Wistar Han rat at 0.1 mg/kg, sc measured up to 24 hrs; assay type: functional, organism-based; details: time hrs <=24
[12] = biological target: T1, Gonadotropin-releasing hormone receptor; experiment: Inhibition of Tag-lite green-labeled agonist binding to terbium fluorophore-labeled human N-terminal SNAP-tag GnRh receptor expressed in HEK293 cells assessed as dissociation constant by TR-FRET assay; assay type: cell-based
[13] = biological target: T3, Gonadotropin-releasing hormone receptor (Homo sapiens) (UniProt P30968); experiment: Inhibition of Tag-lite green-labeled agonist binding to terbium fluorophore-labeled human N-terminal SNAP-tag GnRh receptor expressed in HEK293 cells assessed as association rate constant by TR-FRET assay; assay type: cell-based; details: filed as antagonist
T3 sequence (whole entry): T1 sequence (P30968 whole entry)
How it was run: (§2)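 Kinetic competition at rt: tracer at 10 nM final with compound, Tb-hGnRH-R cells injected in the reader. TR-FRET read at time zero and every 21 s. Baseline-subtracted traces fitted with the Motulsky–Mahan competitive kinetics model. At least two independent experiments, two replicates each.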

[14] = biological target: T3, Gonadotropin-releasing hormone receptor (Homo sapiens); experiment: Inhibition of Tag-lite green-labeled agonist binding to terbium fluorophore-labeled human N-terminal SNAP-tag GnRh receptor expressed in HEK293 cells assessed as residence time by TR-FRET assay; assay type: cell-based; details: filed as antagonist; how it was run: as §2
[15] = biological target: T3, Gonadotropin-releasing hormone receptor (Homo sapiens); experiment: Inhibition of Tag-lite green-labeled agonist binding to terbium fluorophore-labeled human N-terminal SNAP-tag GnRh receptor expressed in HEK293 cells assessed as dissociation rate constant by TR-FRET assay; assay type: cell-based; details: filed as antagonist; how it was run: as §2
Rattus norvegicus [16] = experiment: Suppression of ovariectomized-induced increase in plasma luteinizing hormone level in po dosed Wistar Han rat measured up to 24 hrs; assay type: functional; details: time hrs <=24
How it was run: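 Ovariectomized rats given single oral doses, range 1 to 30 mg/kg. Plasma LH followed over time, with cetrorelix at 0.1 mg/kg sc as reference. ED50 calculated from the dose-response.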

Rattus norvegicus [17] = experiment: Suppression of ovariectomized-induced increase in plasma luteinizing hormone level in Wistar Han rat at 30 mg/kg, ip measured after 1 hr relative to control; assay type: functional
How it was run: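 Ovariectomized rats given a single intraperitoneal injection at 30 mg/kg. Plasma LH measured 1 h later and compared with vehicle-treated animals.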

[18] = biological target: Voltage-gated inwardly rectifying potassium channel KCNH2 (Homo sapiens, UniProt Q12809); experiment: Inhibition of human ERG expressed in HEK293 cells assessed as reduction in channel inward tail current by whole cell voltage clamp assay; assay type: cell-based
[19] = Aqueous solubility of compound at pH 6.5 incubated for 24 hrs under shaking condition by HPLC-MS/MS analysis; assay type: physicochemical; details: aqueous solution
How it was run: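 Compound from 1 mM DMSO solution, pH 6.5 buffer added, shaken 24 h at rt. Filtered, dissolved compound quantified by HPLC-MS/MS.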

Chain of Voltage-gated inwardly rectifying potassium channel KCNH2 (Q12809 whole entry): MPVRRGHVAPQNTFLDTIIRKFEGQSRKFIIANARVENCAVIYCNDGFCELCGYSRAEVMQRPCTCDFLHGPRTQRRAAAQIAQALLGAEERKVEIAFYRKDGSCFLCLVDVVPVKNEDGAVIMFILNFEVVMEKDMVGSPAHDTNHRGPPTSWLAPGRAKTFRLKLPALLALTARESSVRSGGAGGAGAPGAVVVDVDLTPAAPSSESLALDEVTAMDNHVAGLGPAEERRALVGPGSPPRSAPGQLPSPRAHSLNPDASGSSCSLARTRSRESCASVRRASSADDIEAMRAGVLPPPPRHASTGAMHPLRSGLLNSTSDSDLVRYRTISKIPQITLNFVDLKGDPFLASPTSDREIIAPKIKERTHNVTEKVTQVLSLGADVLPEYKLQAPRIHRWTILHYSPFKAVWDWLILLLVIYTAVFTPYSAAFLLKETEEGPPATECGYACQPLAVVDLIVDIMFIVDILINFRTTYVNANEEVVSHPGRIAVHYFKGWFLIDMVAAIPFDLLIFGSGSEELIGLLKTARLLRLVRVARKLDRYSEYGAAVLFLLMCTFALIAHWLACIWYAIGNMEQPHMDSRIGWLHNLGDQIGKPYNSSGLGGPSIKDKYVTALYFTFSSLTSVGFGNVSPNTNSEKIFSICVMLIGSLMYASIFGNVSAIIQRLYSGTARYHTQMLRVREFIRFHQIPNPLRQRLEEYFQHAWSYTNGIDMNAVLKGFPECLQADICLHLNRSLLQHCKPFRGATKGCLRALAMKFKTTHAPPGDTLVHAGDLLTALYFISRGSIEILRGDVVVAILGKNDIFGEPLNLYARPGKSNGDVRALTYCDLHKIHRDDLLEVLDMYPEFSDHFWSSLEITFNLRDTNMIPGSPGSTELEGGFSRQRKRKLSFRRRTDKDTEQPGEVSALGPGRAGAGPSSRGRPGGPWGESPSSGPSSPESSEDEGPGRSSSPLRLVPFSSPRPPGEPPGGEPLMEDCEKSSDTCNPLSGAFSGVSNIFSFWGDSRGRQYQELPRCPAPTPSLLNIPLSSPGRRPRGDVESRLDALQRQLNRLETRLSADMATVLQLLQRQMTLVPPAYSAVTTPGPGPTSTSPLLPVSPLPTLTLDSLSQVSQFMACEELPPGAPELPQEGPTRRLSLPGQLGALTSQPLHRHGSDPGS

## CC(=O)N1CCC2(CC1)c1cc(C(=O)NCc3ncccc3Cl)ccc1N(S(=O)(=O)c1ccc(F)cc1)C2C (single isomer, unassigned)
[1]
  IC50: 53.5 nM
[2]
  clearance: 28.3 mL/min/kg
[3]
  CLint scaled at 1 µM: 11.7 mL/min/kg
[4]
  IC50: 35 nM
[5]
  bioavailability: 18%

## COc1ccc(S(=O)(=O)N2c3ccc(C(=O)NCc4ccccc4Cl)cc3C3(CCN(C(C)=O)CC3)C2C)cc1 (stereo in doubt; form 2)
[1]
  IC50: 41 nM
[2]
  CL: 78.3 mL/min/kg
[3]
  CLH: 46.7 mL/min/kg
[4]
  IC50: 99 nM
[6]
  IC50: 29 nM
[7]
  half-life: 0.82 h
[8]
  IC50: 34 nM

## O=C(NCc1ncccc1Cl)c1ccc2c(c1)C1(CCS(=O)(=O)CC1)C(C1CC1)N2S(=O)(=O)c1ccc(F)cc1 (stereo in doubt)
[1]
  IC50: 60 nM
[2]
  clearance: 30 mL/min/kg
[3]
  CLint scaled at 1 µM: 4.17 mL/min/kg
[6]
  IC50: 40 nM
[5]
  bioavailability: 27%
[7]
  half-life: 2.1 h

## CC1N(S(=O)(=O)c2ccc(F)cc2)c2ccc(C(=O)NCc3ccccc3Cl)cc2C12CCNCC2 (stereo in doubt)
[1]
  IC50: 99 nM
[2]
  clearance: 23.3 mL/min/kg
[3]
  CLint scaled at 1 µM: 33.3 mL/min/kg
[4]
  IC50: 172 nM
[6]; cho-k1
  IC50: 27 nM
[7]
  half-life: 8.1 h

## COc1ccc(S(=O)(=O)N2c3ccc(C(=O)NCc4ccccc4Cl)cc3C(C)(C)C2C)cc1 (stereo in doubt; 1a)
[1]
  IC50: 570 nM
[3]
  CLint scaled at 1 µM: 51.7 mL/min/kg
[9]
  chromatographic logD: 3.8
[4]
  IC50: 1500 nM
[6]
  IC50: 730 nM
[8]
  IC50: 1100 nM

## CC(=O)N[C@H](Cc1ccc2ccccc2c1)C(=O)N[C@H](Cc1ccc(Cl)cc1)C(=O)N[C@H](Cc1cccnc1)C(=O)N[C@@H](CO)C(=O)N[C@@H](Cc1ccc(O)cc1)C(=O)N[C@H](CCCNC(N)=O)C(=O)N[C@@H](CC(C)C)C(=O)N[C@@H](CCCNC(=N)N)C(=O)N1CCC[C@H]1C(=O)N[C@H](C)C(N)=O [CETRORELIX] (Ac-[d2Nal][dPhe(4-Cl)][d3Pal]SY[dCit]LRP[dA]-NH2)
[10]
  Kd: 0.135 nM
Rattus norvegicus [11]
  Activity: Active
[12]
  Kd: 0.0017 nM
[13]
  K: 3.57 10^6/M/s
[14]
  TIME: 0.583 h
[15]
  K: 1 10^-5/s

## COc1cccc(-c2c(C)n(Cc3c(F)cccc3C(F)(F)F)c(=O)n(C[C@H](NCCCC(=O)O)c3ccccc3)c2=O)c1F [ELAGOLIX SODIUM]
[10]
  Kd: 1.19 nM
[12]
  Kd: 3.21 nM
[13]
  K: 2.06 10^5/M/s
[14]
  TIME: 1.27 h
[15]
  K: 3.3 10^-4/s

## COc1ccc(S(=O)(=O)N2c3ccc(C(=O)NCc4ccccc4Cl)cc3C3(CCN(C(C)=O)CC3)C2C)cc1 (stereo in doubt; form 3)
[1]
  IC50: 15 nM
[2]
  CL: 31.7 mL/min/kg
[3]
  CLH: 20 mL/min/kg
[4]
  IC50: 28 nM
[5]
  bioavailability: 1.3%

## O=C(NCc1ncccc1Cl)c1ccc2c(c1)C1(CCS(=O)(=O)CC1)C(C1CC1)N2S(=O)(=O)c1ccc(F)cc1 (stereo in doubt; 4a) [listing 1 of 2 here]
[1]
  IC50: 60 nM
[9]
  chromatographic logD: 3
[6]; cho-k1
  IC50: 40 nM
Rattus norvegicus [16]
  ED50: 5.5 mg/kg

## O=C(NCc1ncccc1Cl)c1ccc2c(c1)C1(CCS(=O)(=O)CC1)C(C1CC1)N2S(=O)(=O)c1ccc(F)cc1 (stereo in doubt; 4a) [listing 2 of 2 here]
Rattus norvegicus [16]
  Activity: Dose-dependent effect

## CC1N(S(=O)(=O)c2ccc(F)cc2)c2ccc(C(=O)NCc3ccccc3Cl)cc2C12CCNCC2 (stereo in doubt; 3a)
Rattus norvegicus [17]
  Activity: 74%
[18]
  IC50: 1100 nM
[1]; cho-k1
  IC50: 99 nM
[19]
  solubility at 24 h: 271 µg/mL (≈ 513 µM)
[9]
  chromatographic logD: 2.8
[4]; cho-k1
  IC50: 172 nM
[6]
  IC50: 27 nM
[5]
  bioavailability: < 2%

From ChEMBL document CHEMBL4673248, “Discovery and Characterization of BAY 1214784, an Orally Available Spiroindoline Derivative Acting as a Potent and Selective Antagonist of the Human Gonadotropin-Releasing Hormone Receptor as Proven in a First-In-Human Study in Postmenopausal Women” (J Med Chem, 2020)
